Test results reported in the EternaBench riboswitch data.

Tested on: MS2 coat protein
Assay: apparent Kd, MS2 coat protein; higher = weaker binding; RNA-MaP array; FMN 200 µM where present
Summary of the method: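 Designs were transcribed by stalled E. coli RNA polymerase on Illumina sequencing-chip clusters. They were titrated with SNAP-549-labelled MS2 coat protein from 0.7 or 1.5 nM, doubling to 3 µM, in 100 mM Tris-HCl pH 7.5, 80 mM KCl, 4 mM MgCl2, BSA, DTT, yeast tRNA and Tween-20, without and then with constant ligand. The apparent Kd is the median of filtered per-cluster fits after normalisation of green signal to red-channel RNA signal and control-cluster median Fmax.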

[1] = designed as: ON switch for flavin mononucleotide, no ligand
[2] = ligand present: flavin mononucleotide, designed as: ON switch for flavin mononucleotide
[3] = designed as: OFF switch for flavin mononucleotide, no ligand
[4] = ligand present: flavin mononucleotide, designed as: OFF switch for flavin mononucleotide

Sequence | apparent Kd [1] | apparent Kd [2] | apparent Kd [3] | apparent Kd [4]
GACUUGCGCACAGGAUAUCCACGUAGCGGACGUGGAGAAGGGUGACAUGAGGAUCACCCAUGUACGUAAGUCUGGAUCACUUCC | 48.3 nM | 21.8 nM | – | –
UUAUAAAGUGUGAGGAUAUGCUGGUCCAUAGAUCAGCAGAAGGCACAUGAGGAUCACCCAUGUAAUAUAUUUUU | – | – | 28.8 nM | 133 nM
GACAUACAUGAGGAUCACCCAUGUUCAGGCGGACAAGGAUAUGUGUGGAAACCAUACUAUACAGAAGGUGUCUGUC | 24.8 nM | 17.3 nM | – | –
GCGCAAGCAUGAGGAUAUUUAUUAAAUAAUAAUAAAGAAGGCAUGUCAAAUGACAUGAGGAUCACCCAUGUUGGCAAAAUGCGC | 45.9 nM | 9.77 nM | – | –
AAGCUCGUGUGAGGAUAUGCCGCCGUUUCGGCUGCAGAAGGUGCUACGUUACAUGAGGAUCACCCAUGUCUCUGUUGUUUCGUC | 29.9 nM | 24.8 nM | – | –
UUGUUUUUUGAGGAUAUGCGACGUUUUUUCGUCGUAGAAGGCGAUACAUGAGGAUCACCCAUGUUUAUGGGCAU | – | – | 124 nM | 169 nM
CGUGACGACAUAGGAUAUUGAUACAUGAGGAUCACCCAUGUCACCCAUUUAUCUCUAAGUGUUGACAAGAAGGAUGUGGUCACG | 10.1 nM | 9.33 nM | – | –
CCGGAUAUGCAGGAUAUCGUAUCGGAGACGAUACGAGAAGGGUAUACAUGAGGAUCACCCAUGUGUCCUACCGG | – | – | 26.4 nM | 32.1 nM
CGUAUACAUGAGGAUCACCCAUGUAAGGAUAUGCUUUAUUAUUAUUAUUAUUAUUGUUGCAGAAGGUACAUUGC | – | – | 19 nM | 17.7 nM
UUAUACGUUGAGGAUAUGCGACUUUUUUUAGUUGUAGAAGGCGAUACAUGAGGAUCACCCAUGUUUAUGGGCAU | – | – | 166 nM | 218 nM
AAUCUGUCGGUAGGAUAUCAGUUAGGAGAGCCGACAUGAGGAUCACCCAUGUACAGAAUCAAGGGUGAGAAGGACCGGGUAGUA | 114 nM | 111 nM | – | –
AUCCGGCGUGUAGGAUAUGGAUCCGAUUAGGAUCCAGAAGGACAUGAGGAUCACCCAUGUACAUGUAAACAGUCAUCACCGGAA | – | – | 10.2 nM | 49.4 nM
GCCUCAGAAUUAAUUGUGAGAGGCAGAAGGCUAUAUCUCGUGUUAAACAUGAGGAUCACCCAUGUAGAGGAUAUGCUAUUACAG | – | – | 9.3 nM | 10.6 nM
CCUCAGUAAGGAUAUCAGCUUAUGGAGGUGGUAAUGAGAGCUGAGAAGGUACAUGAGGAUCACCCAUGUUAGUU | – | – | 57 nM | 102 nM
AAUUGACACGUAGGAUAUCGAACUAUUUUAACACGAGAAGGACGUACAUGAGGAUCACCCAUGUUUAAUGGUGUAGAUAAGUUG | – | – | 70.9 nM | 188 nM
GCGUUGAACGAGAAGGCCAAUACAUGAGGAUCACCCAUGUUUAGAUGUUUUGGAGGAUAUCGUACGUCGUCUCAUGAGCAACGC | – | – | 6.68 nM | 7.92 nM
CGAUAGGACAGAGGAUAUACACAUGAGGAUCACCCAUGUAAUUACAAUUCUUGUGGUUCUUCCAUGUAGAAGGCUGUCCUAUCG | – | – | 113 nM | 335 nM
AAGUAGAUCCGAGGAUAUACAAGGCGGAAACGCUACAUGAGGAUCACCCAUGUAGAAGGCGGAUCUACAGGUACUAAAGUACCA | – | – | 5.84 nM | 10.5 nM

Sequence | apparent Kd [1] | apparent Kd [2] | apparent Kd [3] | apparent Kd [4]
AUAAAUAAGCAAGGAUAUUGUUUAAAUAAAUAACAAGAAGGUGCAGUUAAUUUCUCAAAACAUGAGGAUCACCCAUGUAUUUAA | 42.4 nM | 21.8 nM | – | –
UCGCUGCGAGGAUAUACAUGAGGAUCACCCAUGUACGGGUCCGGGUCUUUGUCUAUUGGUAGAAGGCGCAGUGA | – | – | 55.7 nM | 175 nM
GCCACGGGAGGAUAUCGCGGAGGCUACAUGAGGAUCACCCAUGUCUGGUCUUCGUGCUCCCGAGAAGGCCCGUCAG | – | – | 14 nM | 32.9 nM
CCGCCCUGGAGAGGAUAUGAUCCGUACUAAAGGUCAGAAGGCUCCGAGUUACAUGAGGAUCACCCAUGUAGGGCGGAAAAUAUG | 6.3 nM | 5.25 nM | – | –
GGGUACAUCGGAGGAUAUCAUGUAAAUACAUGAGGAUCACCCAUGUCGAUGGAGACAUCGGAGAUUGAGAAGGCCCAUGUACCG | 199 nM | 10.8 nM | – | –
GUACGGAAGGAGAAGGGCUAGGAGGUCCAGUUUAUGUGUGUUGCAACAUGAGGAUCACCCAUGUAGCAGGAUAUCCUUUGUACA | – | – | 85.6 nM | 177 nM
UGUCGGAGCAGAGGAUAUUACAUGAGGAUCACCCAUGUAUUAACCAAUAGCUGGAAACAGCAAUGUAAGAAGGCUGCUCCGACA | – | – | 5.11 nM | 7.87 nM
UUGAACAUAGGAUAUAGUUGUUUGUACAUGAGGAUCACCCAUGUUAGGGAUGUUUUGUUUCUAGAAGGAUGUUGAU | – | – | 170 nM | 80.3 nM
UGAUAACAUGUAGGAUAUGCAGCAUUGACCACUGCAGAAGGACAUGAGGAUCACCCAUGUAUCCAUACUAUGGGAUCACGCAAU | – | – | 24 nM | 85.5 nM
AUCAGCUCGUAAGGAUAUACGUCACUGCGUCAGCAGUGUGGUAAGAUCACAUGAGGAUCACCCAUGUAGAAGGGACGAGCUGAU | – | – | 15.6 nM | 142 nM
AAUAUGAGCUGGUUUAAACUCAAAACAUGAGGAUCACCCAUGUAGGAUAUCAGCACGAUAAGUGCUGAGAAGGACAUCCAGCUC | – | – | 14.2 nM | 16.5 nM
GGAUGACAUAGUCAUCCUUAACGAACAUGAGGAUCACCCAUGUAGGAUAUGCUACUCAAAGAGUAGCAGAAGGACAUGUGUCUU | – | – | 27.2 nM | 157 nM
ACAUACUAUCGAGGAUAUCGGUAAGAAAAGUUACGAGAAGGCGAUUAUAAAUUUAUAUUAUUAUACAUGAGGAUCACCCAUGUA | 20.9 nM | 21.3 nM | – | –
GACUUGUUAGGAUAUCUUACAUUUGCAUCAUAGCAACCAUUGGAGAAGGGACAUGAGGAUCACCCAUGUUUGGA | – | – | 31.6 nM | 31 nM
UUACUAUUGGAGAAGGCUCGAUAAUAUAUAAAGGGAGGAUAUCCAACAUGAGGAUCACCCAUGUUUCACCCAUAUGAGGAUCAC | – | – | 14.8 nM | 15.7 nM
AACGUGGCUUAGGAUAUUGCUACGCAAAAGUAACAAGAAGGAGGCACAUGAGGAUCACCCAUGUGAUUCGUUGA | – | – | 19.8 nM | 44.9 nM
GUACUUGUGCAGAAGGGCAUUGAUUUAGGUUGUUAGGUUGAUCAGAUAUGCAGGAUAUGCUAUACAUGAGGAUCACCCAUGUUC | 92 nM | 11.7 nM | – | –
GUUACACAUGAGGAUCACCCAUGUAAGGAUAUGCUGCGGUCGCGCUGACGUGACUGCAGCAGAAGGUACACAUG | – | – | 105 nM | 133 nM
